Measured values from different studies.
Protocols differ between the studies behind these lines.
AKR1B1: Aldo-keto reductase family 1 member B1 (AKR1B1, Homo sapiens, UniProt P15121)
TRPM8: Transient receptor potential cation channel subfamily M member 8 (TRPM8, Homo sapiens, UniProt Q7Z2W7)
LATS2: Serine/threonine-protein kinase LATS2 (LATS2, Homo sapiens, UniProt Q9NRM7)
SLC6A6: Sodium- and chloride-dependent taurine transporter (SLC6A6, Homo sapiens, UniProt P31641)

SMILES | target | test | setting | quantity | result
COc1cc(/C=N/NC(=S)NN=Cc2ccc(CO)o2)ccc1Oc1ccnc2cc(Cl)ccc12 | AKR1B1 | enzyme activity, inhibitor, absorbance |  | IC50 | 21.3 µM
CCCCCCCP(=O)(C(C)C)C(C)C | TRPM8 | calcium signal, agonist |  | EC50 | 4.73 µM
COc1cc(/C=N/NC(=S)NN=Cc2ccc([N+](=O)[O-])o2)ccc1Oc1ccnc2cc(Cl)ccc12 | AKR1B1 | enzyme activity, inhibitor |  | Ki | 4.65 µM
CCCCC(=O)Nc1ccc(-c2ccc3ncn(CCC)c(=O)c3c2)cn1 | Phosphatidylinositol 5-phosphate 4-kinase type-2 gamma (PIP4K2C, Homo sapiens, UniProt Q8TBX8, del300-341) | binding, ITC |  | Kd | 0.123 µM
Cc1cc(-c2ccnc3[nH]cc(F)c23)cc(F)c1[C@@]1(O)[C@H](C)CN(C2COC2)C[C@@H]1C | LATS2 | enzyme activity, inhibitor, radiometric |  | IC50 | 0.009 µM
CCNC(=O)C1CC(C)CCC1C(C)C (stereo not shown) | TRPM8 | calcium signal, agonist |  | EC50 | 8.36 µM
COc1cc(/C=N/NC(=S)N/N=C/c2ccccc2)ccc1Oc1ccnc2cc(Cl)ccc12 | AKR1B1 | enzyme activity, inhibitor, absorbance |  | IC50 | 17.2 µM
N#Cc1ccc(O[C@H]2CC[C@H](NC(=O)c3ccc(N4CCC(CN5CCN(c6cc7c(cc6F)C(=O)N(C6CCC(=O)NC6=O)C7=O)CC5)CC4)nn3)CC2)cc1Cl (stereo partly shown) | Platelet glycoprotein 4 (CD36, Homo sapiens, UniProt P16671) | binding, SPR |  | Kd | 5.9 µM
Cc1cc(-c2ccnc3[nH]cc(F)c23)cc(F)c1[C@@]1(O)[C@H](C)CN(C2CCS(=O)(=O)CC2)C[C@@H]1C | LATS2 | binding, TR-FRET |  | Kd | 0.0017 µM
N=C(N)NCC(=O)O | SLC6A6 | binding, MST |  | Kd | 35.8 µM
Cc1ccc(C(=O)Nc2ccc(S(=O)(=O)O)c3cc(S(=O)(=O)O)cc(S(=O)(=O)O)c23)cc1NC(=O)c1cccc(NC(=O)Nc2cccc(C(=O)Nc3cc(C(=O)Nc4ccc(S(=O)(=O)O)c5cc(S(=O)(=O)O)cc(S(=O)(=O)O)c45)ccc3C)c2)c1 | Electrogenic aspartate/glutamate antiporter SLC25A13, mitochondrial (SLC25A13, Homo sapiens, UniProt Q9UJS0) | binding, ITC | pH 6.5 | Kd | 7.57 µM
O=C1NC(c2cccc([N+](=O)[O-])c2)=CCN1c1ccccc1O | TRPM8 | ion current, agonist, patch clamp |  | EC50 | 0.412 µM
COc1cc(/C=N/NC(=S)N/N=C\c2ccc(Cl)c(Cl)c2)ccc1Oc1ccnc2cc(Cl)ccc12 | AKR1B1 | enzyme activity, inhibitor, absorbance |  | IC50 | 13.4 µM
CCCCCCCCCP(=O)(C(C)C)C(C)C | TRPM8 | ion current, agonist, patch clamp |  | EC50 | 24.8 µM
CNC(=O)c1ccccc1Nc1nc(Nc2ccc(N3CCNCC3)cc2)ncc1Cl | LATS2 | target engagement in cells, BRET |  | IC50 | 0.211 µM
NCCCC(=O)O | SLC6A6 | binding, MST |  | Kd | 26 µM
